Data published in ChEMBL document CHEMBL5506026, “New Improved cGMP Analogues to Target Rod Photoreceptor Degeneration” (J Med Chem, 2024).
Activity calls are given as the source filed them. The calls are words filed in the database; no cut-off is given here.

What was measured:
[1] = Cytotoxicity against mouse 661W-A11 cells assessed as reduction in cell viability at 1 to 1000 uM incubated for 48 hrs by MTT assay; assay type: toxicity, cell-based; conditions: 661w-a11, 48 h, dose 1-1000 µM
How it was run: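 661W-A11 rod-like mouse photoreceptor line (1 mg/mL glucose DMEM, 10% FBS, 37 °C, 5% CO2), seeded 6000 cells/well; next day exposed to scaling concentrations (1 μM to 1 mM) for 48 h in H2O or DMSO vehicle, matched vehicle controls. MTT 1 mg/mL, 90 min at 37 °C; formazan dissolved in isopropanol, OD 570 nm; untreated cells set as 100% viability; at least three biological replicates.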

[2] = test system: 661W-A11; assay: Neuroprotective activity against zaprinast induced mouse 661W-A11 cells assessed as increase in cell viability at 50 uM preincubated for 2 hrs followed by zaprinast addition at 200 uM and measured after 48 hrs by MTT assay; assay type: functional, cell-based; conditions: time 50.0 hrs
How it was run: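 661W-A11 cells seeded 6000/well; 24 h later pretreated 2 h with 50 µM compound, then 200 µM zaprinast 48 h with compound present. MTT 1 mg/mL for 90 min at 37 °C, formazan in isopropanol, OD 570 nm. Viability normalized to matched vehicle (H2O or DMSO) set at 100%. ≥3 biological replicates, mean ± SD.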

[3] = test system: 661W-A11; assay: Neuroprotective activity against zaprinast induced mouse 661W-A11 cells assessed as reduction in cell death at 50 uM preincubated for 2 hrs followed by zaprinast addition at 200 uM and measured after 48 hrs by TUNEL assay; assay type: functional, cell-based; conditions: time 50.0 hrs
How it was run: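 661W-A11 cells seeded 20,000/well; 2 h pretreatment with 50 µM compound, then 200 µM zaprinast 48 h. Fixed in 2% paraformaldehyde, permeabilized in citrate/0.1% Triton X-100 on ice, TUNEL (TMR red) 30 min at 37 °C, DAPI counterstain, fluorescence microscopy. Death = TUNEL+ cells/DAPI+ cells. ≥3 biological replicates, mean ± SD.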

[4] = test system: Primary photoreceptor cell; assay: Neuroprotective activity in rd1 mouse Primary photoreceptor cells harboring loss of function mutation in Pde6b gene assessed as reduction in cell death at 50 uM administered at day 10 of differentiation and measured after 24 hrs by TUNEL assay; assay type: functional, cell-based
How it was run: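 Neurosphere-derived retinal stem cells from rd1 mouse eyes differentiated in vitro into photoreceptors. 50 µM compound or vehicle added on day 10; TUNEL on day 11 (24 h exposure), scored as TUNEL+/DAPI+ nuclei by fluorescence microscopy. ≥3 biological replicates, mean ± SD.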

[5] = Neuroprotective activity against zaprinast induced mouse 661W-A11 cells assessed as increase in cell viability at 1 to 1000 uM preincubated for 2 hrs followed by zaprinast addition at 200 uM and measured after 48 hrs by MTT assay relative to control; assay type: functional; conditions: dose 1-1000 µM, time 50 hrs
How it was run: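 661W-A11 rod-like cells (DMEM 1 mg/mL glucose, 10% FBS, 37 °C, 5% CO2) seeded 6000/well; next day pretreated 2 h with 1 µM–1 mM compound, then 200 µM zaprinast 48 h with compound present. MTT 1 mg/mL, 90 min at 37 °C, formazan in isopropanol, OD 570 nm. EC50 from dose–response curve; ≥3 biological replicates, mean ± SEM.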

Compound	Activity [1]	Activity [2]	Activity [3]	Activity [4]	Activity [5]
CCN(CC)CC.O=c1c2nc(Br)n([C@@H]3O[C@@H]4COP(=S)(S)O[C@H]4[C@H]3O)c2nc2[nH]c(-c3ccccc3)cn12 (some centres undefined)	Non-Toxic	Active	Active	Active	–
CCN(CC)CC.O=c1c2nc(Br)n([C@@H]3O[C@@H]4CO[P@](O)(=S)O[C@H]4[C@H]3O)c2nc2[nH]c(-c3ccccc3)cn12	–	Active	Active	Active	<=70%
O=c1c2nc(Br)n([C@@H]3O[C@@H]4CO[P@@]([O-])(=S)O[C@H]4[C@H]3O)c2nc2[nH]c(-c3ccccc3)cn12.[Na+]	–	Active	Active	Active	<=70%
O=c1c2nc(Br)n([C@@H]3O[C@@H]4COP(=O)(O)O[C@H]4[C@H]3O)c2nc2[nH]c(-c3ccccc3)cn12	–	inactive	inactive	–	–
